Active and inactive are the calls of the source. No cut-off for these calls is given here.
How the values were obtained:
[1] = Inhibition of Toxoplasma gondii RH full length CDPK1 expressed in Escherichia coli BL21(DE3) using syntide-2 peptide as substrate after 20 mins by ELISA; type: cell-free
Outline: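 His-tagged recombinant CDPK1 purified by nickel affinity. Syntide-2-coated plates blocked with 3% BSA. Reaction run 20 min at 30°C in HEPES pH 7.5 with 10 mM MgCl₂, 2.5 mM CaCl₂, 0.1 mM EGTA and 1 mM DTT. Each enzyme used at its half-maximal-activity concentration with ATP at its own Km. Phosphopeptide detected by mAb MS-6E6/HRP-TMB at A450. Triplicates; IC50 from variable-slope sigmoidal fit.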

Toxoplasma gondii [2] = experiment: Antiparasitic activity against wild type tachyzoites of Toxoplasma gondii RH type 1 infected in HFF cells incubated for 20 mins prior to inoculation followed by compound washout at 4 hrs measured after 72 hrs by beta-galactoside reporter assay; type: functional, organism-based; conditions: RH type 1, HFF
Outline: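 Type I RH 2F clone (β-gal) in confluent HFF, DMEM with 10% FBS. Compounds diluted from 10 mM DMSO stock into medium with 1% DMSO (also no-compound control). Parasites preincubated 20 min at room temperature with compound, 5×10^2/well added, spun ~300 g 5 min. Washed with warm PBS at 4 h, grown to 72 h. Triton X-100 lysis, chlorophenol red-β-D-galactopyranoside, A570. Triplicates; EC50 from variable-slope sigmoidal fit.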

Liver microsomes [3] = experiment: Half life in rat liver microsomes by LC-MS analysis; type: ADME, Microsome
Toxoplasma gondii [4] = experiment: Ratio of growth inhibition of Toxoplasma gondii harboring wild type CDPK1 to growth inhibition of Toxoplasma gondii harboring CDPK1 G128M mutant; type: functional
Toxoplasma gondii [5] = experiment: Antiparasitic activity against Toxoplasma gondii harboring wild type CDPK1 infected in HFF cells incubated for 20 mins prior to infection followed by compound washout at 1 hr measured after 72 hrs by crystal violet staining method; type: functional, organism-based
Outline: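 CDPK1-cKO parasites complemented with wild-type CDPK1, grown 72 h with 1 μg/ml ATc and kept in ATc throughout. Parasites pre-incubated 20 min at 37°C in DMEM/10% FBS with compound or 1% DMSO vehicle. 10⁵ per well added to confluent HFF, spun 300g for 2 min, infected 1 h at 37°C, then rinsed 5× with warm PBS. Grown 72 h with ATc; lysis read by crystal violet A570, as % of DMSO control.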

Liver microsomes [6] = experiment: Intrinsic clearance in rat liver microsomes assessed per mg of protein after 10 to 60 mins by LC-MS analysis in presence of NADPH; type: ADME, Microsome
Toxoplasma gondii [7] = experiment: Antiparasitic activity against tachyzoites of Toxoplasma gondii RH type 1 infected in HFF cells incubated for 24 hrs followed by compound washout measured after 72 hrs by beta-galactoside reporter assay; type: functional, organism-based
Outline: (§1)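 RH type I 2F clone expressing β-gal; compounds from 10 mM DMSO stocks diluted in medium with 1% DMSO. Parasites preincubated with compound 20 min at room temperature, then 5×10^2/well added to confluent HFF in DMEM/10% FBS and centrifuged. Washed with warm PBS after 4 or 24 h, grown to 72 h. Lysed in 1% Triton X-100; 1 mM chlorophenol red-β-D-galactopyranoside, A570.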

Toxoplasma gondii RH [8] = experiment: Selectivity ratio of IC50 for Toxoplasma gondii RH CDPK1 G128S mutant to Toxoplasma gondii RH full length CDPK1
Toxoplasma gondii [9] = experiment: Antiparasitic activity against trachyzoites of Toxoplasma gondii type 2 expressing Pru-LUC infected in Balb/c mouse assessed as host survival at 5 mg/kg, ip administered for 10 days measured on day 30; conditions: type II
Toxoplasma gondii [10] = experiment: Antiparasitic activity against Toxoplasma gondii type 2 expressing Pru-LUC infected in Balb/c mouse assessed reduction in number of tissue cysts in brain at 5 mg/kg, […] for 10 days measured after 30 days by fluorescently labeled lectin staining based microscopic analysis relative to control; type: functional, organism-based; parameters: dose 5 mg/kg; conditions: type II
Toxoplasma gondii RH [11] = experiment: Selectivity ratio of IC50 for Toxoplasma gondii RH CDPK1 G128A mutant to Toxoplasma gondii RH full length CDPK1
Toxoplasma gondii [12] = experiment: Antiparasitic activity against tachyzoites of Toxoplasma gondii RH type 1 infected in HFF cells incubated for 4 hrs followed by compound washout measured after 72 hrs by beta-galactoside reporter assay; type: functional, organism-based; conditions: RH type 1, HFF; outline: as §1

SMILES	IC50 [1]	EC50 (Toxoplasma gondii [2])	further results
CC(C)(C)n1nc(Cc2cccc(Cl)c2Cl)c2c(N)ncnc21	3.38 nM	380 nM	–
CC(C)n1nc(Cc2cc(F)cc(Cl)c2)c2c(N)ncnc21	4.59 nM	180 nM	t1/2 (Liver microsomes [3]): 2.4 min; Ratio (Toxoplasma gondii [4]): 100; Activity (Toxoplasma gondii [5]): Active; CLint (Liver microsomes [6]): > 350 µL/min/mg
CC(C)n1nc(Cc2cc(Cl)ccc2F)c2c(N)ncnc21	92.4 nM	6730 nM	–
CC(C)(C)n1nc(-c2cccc(Oc3ccccc3)c2)c2c(N)ncnc21	26.6 nM	1320 nM	–
CC(C)n1nc(Cc2cccc(Cl)c2F)c2c(N)ncnc21	1.43 nM	1400 nM	–
CC(C)(C)n1nc(Cc2ccc3ccccc3c2)c2c(N)ncnc21	35.4 nM	1940 nM	–
CC(C)(C)n1nc(-c2ccc3c(c2)OCO3)c2c(N)ncnc21	13.8 nM	620 nM	–
CC(C)(C)n1nc(-c2cccc3ccccc23)c2c(N)ncnc21	–	700 nM	–
CCc1nc(N)nc(N)c1-c1ccc(Cl)cc1	–	–	Activity (Toxoplasma gondii [7]): Active
CC(C)n1nc(C(F)c2cccc(Cl)c2Cl)c2c(N)ncnc21 (stereo not drawn)	13.6 nM	2630 nM	t1/2 (Liver microsomes [3]): 12.9 min; CLint (Liver microsomes [6]): 107 µL/min/mg
CC(C)(C)n1nc(-c2cccc(OCc3c(Cl)cccc3Cl)c2)c2c(N)ncnc21	2470 nM	4530 nM	–
CC(C)n1nc(Cc2cc(F)cc(F)c2)c2c(N)ncnc21	50.9 nM	2070 nM	–
CC(C)(C)n1nc(Cc2cccc(Br)c2)c2c(N)ncnc21	9.64 nM	380 nM	t1/2 (Liver microsomes [3]): 3 min; CLint (Liver microsomes [6]): > 350 µL/min/mg
Cc1cccc(Cc2nn(C(C)(C)C)c3ncnc(N)c23)c1	3.99 nM	110 nM	Ratio IC50 (Toxoplasma gondii RH [8]): 5.6; Ratio (Toxoplasma gondii [4]): 100; Activity (Toxoplasma gondii [9]): Active; Activity (Toxoplasma gondii [5]): Active; Activity (Toxoplasma gondii [10]): Active; Ratio IC50 (Toxoplasma gondii RH [11]): 3; EC50 (Toxoplasma gondii [12]): 100 nM
CC(C)(C)n1nc(Cc2cc(F)cc(F)c2)c2c(N)ncnc21	–	610 nM	Activity (Toxoplasma gondii [9]): Active; Activity (Toxoplasma gondii [10]): Active
CC(C)(C)c1ccc(-c2nn(C(C)(C)C)c3ncnc(N)c23)cc1	1310 nM	3770 nM	–
CC(C)(C)n1nc(Cc2cccc3ccccc23)c2c(N)ncnc21	–	1310 nM	–
CC(C)(C)n1nc(Cc2ccc(F)c(Cl)c2)c2c(N)ncnc21	8.47 nM	410 nM	t1/2 (Liver microsomes [3]): 4 min; CLint (Liver microsomes [6]): > 350 µL/min/mg
CC(C)n1nc(Cc2ccc(F)c(Cl)c2)c2c(N)ncnc21	13.1 nM	560 nM	–
CC(C)(C)n1nc(Cc2cc(F)cc(Cl)c2)c2c(N)ncnc21	13.2 nM	430 nM	–
CC(C)(C)n1nc(Cc2cc(Cl)ccc2F)c2c(N)ncnc21	12.5 nM	920 nM	t1/2 (Liver microsomes [3]): 5.5 min; CLint (Liver microsomes [6]): 250 µL/min/mg
CC(C)n1nc(C(O)c2cccc(Cl)c2Cl)c2c(N)ncnc21 (stereo not drawn)	200 nM	9460 nM	t1/2 (Liver microsomes [3]): 20.2 min; CLint (Liver microsomes [6]): 68 µL/min/mg
CC(C)(C)n1nc(Cc2cccc(I)c2)c2c(N)ncnc21	12.9 nM	1120 nM	–
CC(C)n1nc(Cc2cccc(Cl)c2Cl)c2c(N)ncnc21	2.38 nM	250 nM	t1/2 (Liver microsomes [3]): 7 min; Ratio (Toxoplasma gondii [4]): 100; Activity (Toxoplasma gondii [9]): Active; Activity (Toxoplasma gondii [5]): Active; Activity (Toxoplasma gondii [10]): Active; CLint (Liver microsomes [6]): 190 µL/min/mg
CC(C)(C)n1nc(Cc2cccc(Cl)c2F)c2c(N)ncnc21	7.37 nM	360 nM	t1/2 (Liver microsomes [3]): 2.5 min; CLint (Liver microsomes [6]): > 350 µL/min/mg
CC(C)(C)n1nc(Cc2cccc(Cl)c2)c2c(N)ncnc21	–	30 nM	Activity (Toxoplasma gondii [9]): Active; Activity (Toxoplasma gondii [5]): Active; Activity (Toxoplasma gondii [10]): Active
CC(C)(C)n1nc(-c2cccc(OCc3ccccc3)c2)c2c(N)ncnc21	374 nM	11600 nM	–

Source: ChEMBL document CHEMBL2321856, “Optimizing small molecule inhibitors of calcium-dependent protein kinase 1 to prevent infection by Toxoplasma gondii” (J Med Chem, 2013)
